From ChEMBL document CHEMBL1138555, “N-acylated and N,N'-diacylated imidazolidine-2-thione derivatives and N,N'-diacylated tetrahydropyrimidine-2(1H)-thione analogues: synthesis and antiproliferative activity” (Eur J Med Chem, 2009)
Active and inactive are the calls of the source. No cut-off for these calls is given here.

How the values were obtained:
[1] = system: Human immunodeficiency virus 1; assay: Antiviral activity against HIV1 in human MT4 cells assessed as prevention of virus-induced cytopathogenicity; assay type: functional, organism-based
Procedure, shortened: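 MT-4 cells, 1 × 10⁴ per well, with serial compound dilutions from a 100 mM DMSO stock. Infected with HIV-1 at 100 CCID50. Four-day incubation at 37 °C, then viable cells measured by MTT. Read-out is inhibition of virus-induced cytopathogenicity, assessed at non-cytotoxic concentrations.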

[2] = system: MDA-MB-231; assay: Growth inhibition of human MDA-MB-231 cells after 48 hrs by sulforhodamine B assay; assay type: functional; details: MDA-MB-231, 48 h
Procedure, shortened: (§1)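 NCI screen panel. Five 10-fold concentrations from 10^-4 to 10^-8 M. Exposure for the last 48 h of a 72 h incubation. Growth estimated by sulforhodamine B protein assay. GI50 is the concentration giving 50% growth inhibition. Where that level was not reached or was exceeded, the value is given as above or below the highest or lowest concentration tested.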

[3] = system: UACC-257; assay: Growth inhibition of human UACC257 cells after 48 hrs by sulforhodamine B assay; assay type: functional; details: UACC-257, 48 h
Procedure, shortened: (§2)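 NCI in vitro panel screen. Compounds tested at five 10-fold dilutions, 10^-4 to 10^-8 M. Cells in 96-well plates were exposed for the last 48 h of a 72 h incubation. Viability/growth was read by sulforhodamine B protein assay. GI50 is the concentration giving 50% growth inhibition. Values beyond the tested range are reported as greater or less than the maximum or minimum concentration.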

[4] = system: NCI-H522; assay: Growth inhibition of human NCI-H522 cells after 48 hrs by sulforhodamine B assay; assay type: functional; details: NCI-H522, 48 h; procedure, shortened: as §1
[5] = system: DU-145; assay: Growth inhibition of human DU145 cells after 48 hrs by sulforhodamine B assay; assay type: functional; details: DU-145, 48 h; procedure, shortened: as §1
[6] = system: 786-0; assay: Growth inhibition of human 786-0 cells after 48 hrs by sulforhodamine B assay; assay type: functional; details: 786-0, 48 h; procedure, shortened: as §1
[7] = system: OVCAR-8; assay: Growth inhibition of human OVCAR8 cells after 48 hrs by sulforhodamine B assay; assay type: functional; details: OVCAR-8, 48 h; procedure, shortened: as §1
[8] = system: HOP-92; assay: Growth inhibition of human HOP92 cells after 48 hrs by sulforhodamine B assay; assay type: functional; details: HOP-92, 48 h; procedure, shortened: as §1
[9] = system: NCI/ADR-RES; assay: Growth inhibition of human NCI/ADR-RES cells after 48 hrs by sulforhodamine B assay; assay type: functional; procedure, shortened: as §1
[10] = system: CAKI-1; assay: Growth inhibition of human Caki1 cells after 48 hrs by sulforhodamine B assay; assay type: functional; details: CAKI-1, 48 h; procedure, shortened: as §1
[11] = system: OVCAR-3; assay: Growth inhibition of human OVCAR-3 cells after 48 hrs by sulforhodamine B assay; assay type: functional; details: OVCAR-3, 48 h; procedure, shortened: as §1
[12] = system: MT4; assay: Antiproliferative activity against human MT4 cells assessed as reduction of growth by MTT assay; assay type: functional, cell-based
Procedure, shortened: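 MT-4 lymphoblastoid T cells (ATCC) in RPMI 1640 with 10% FCS, penicillin/streptomycin, checked for mycoplasma. 1 × 10⁴ mock-infected cells per well with serial dilutions from a 100 mM DMSO stock. Incubated 4 days at 37 °C, viable cells counted by MTT. IC50 versus untreated controls by linear regression. Mean of three separate experiments.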

[13] = system: SNB-19; assay: Growth inhibition of human SNB19 cells after 48 hrs by sulforhodamine B assay; assay type: functional; details: SNB-19, 48 h; procedure, shortened: as §2
[14] = system: Malme-3M; assay: Growth inhibition of human MALME-3M cells after 48 hrs by sulforhodamine B assay; assay type: functional; procedure, shortened: as §1
[15] = system: MDA-MB-435; assay: Growth inhibition of human MDA-MB-435 cells after 48 hrs by sulforhodamine B assay; assay type: functional; details: MDA-MB-435, 48 h; procedure, shortened: as §1
[16] = system: OVCAR-4; assay: Growth inhibition of human OVCAR4 cells after 48 hrs by sulforhodamine B assay; assay type: functional; details: OVCAR-4, 48 h; procedure, shortened: as §1
[17] = system: UACC-62; assay: Growth inhibition of human UACC62 cells after 48 hrs by sulforhodamine B assay; assay type: functional; details: UACC-62, 48 h; procedure, shortened: as §2
[18] = system: SW-620; assay: Growth inhibition of human SW620 cells after 48 hrs by sulforhodamine B assay; assay type: functional; details: SW-620, 48 h; procedure, shortened: as §2
[19] = system: SF-268; assay: Growth inhibition of human SF268 cells after 48 hrs by sulforhodamine B assay; assay type: functional; details: SF-268, 48 h; procedure, shortened: as §1
[20] = system: MCF7; assay: Growth inhibition of human MCF7 cells after 48 hrs by sulforhodamine B assay; assay type: functional; details: MCF7, 48 h; procedure, shortened: as §1
[21] = system: HCT-15; assay: Growth inhibition of human HCT15 cells after 48 hrs by sulforhodamine B assay; assay type: functional; details: HCT-15, 48 h; procedure, shortened: as §1
[22] = system: HOP-62; assay: Growth inhibition of human HOP62 cells after 48 hrs by sulforhodamine B assay; assay type: functional; details: HOP-62, 48 h; procedure, shortened: as §1
[23] = system: UO-31; assay: Growth inhibition of human UO31 cells after 48 hrs by sulforhodamine B assay; assay type: functional; details: UO-31, 48 h; procedure, shortened: as §2
[24] = system: K562; assay: Growth inhibition of human K562 cells after 48 hrs by sulforhodamine B assay; assay type: functional; details: K562, 48 h; procedure, shortened: as §1
[25] = system: NCI-H460; assay: Growth inhibition of human NCI-H460 cells after 48 hrs by sulforhodamine B assay; assay type: functional; details: NCI-H460, 48 h; procedure, shortened: as §1
[26] = system: SK-MEL-5; assay: Growth inhibition of human SK-MEL-5 cells after 48 hrs by sulforhodamine B assay; assay type: functional; details: SK-MEL-5, 48 h; procedure, shortened: as §1
[27] = system: M14; assay: Growth inhibition of human M14 cells after 48 hrs by sulforhodamine B assay; assay type: functional; details: M14, 48 h; procedure, shortened: as §1
[28] = system: SR; assay: Growth inhibition of human SR cells after 48 hrs by sulforhodamine B assay; assay type: functional; procedure, shortened: as §2
[29] = system: U-251; assay: Growth inhibition of human U251 cells after 48 hrs by sulforhodamine B assay; assay type: functional; details: U-251, 48 h; procedure, shortened: as §2
[30] = system: ACHN; assay: Growth inhibition of human ACHN cells after 48 hrs by sulforhodamine B assay; assay type: functional; procedure, shortened: as §1
[31] = system: A549; assay: Growth inhibition of human A549 cells after 48 hrs by sulforhodamine B assay; assay type: functional; details: A549, 48 h; procedure, shortened: as §1
[32] = system: TK-10; assay: Growth inhibition of human TK10 cells after 48 hrs by sulforhodamine B assay; assay type: functional; details: TK-10, 48 h; procedure, shortened: as §2
[33] = system: HT-29; assay: Growth inhibition of human HT-29 cells after 48 hrs by sulforhodamine B assay; assay type: functional; details: HT-29, 48 h; procedure, shortened: as §1
[34] = system: EKVX; assay: Growth inhibition of human EKVX cells after 48 hrs by sulforhodamine B assay; assay type: functional; procedure, shortened: as §1
[35] = system: CCRF-CEM; assay: Growth inhibition of human CCRF-CEM cells after 48 hrs by sulforhodamine B assay; assay type: functional; procedure, shortened: as §1
[36] = system: SK-OV-3; assay: Growth inhibition of human SKOV3 cells after 48 hrs by sulforhodamine B assay; assay type: functional; details: SK-OV-3, 48 h; procedure, shortened: as §1
[37] = system: NCI-H23; assay: Growth inhibition of human NCI-H23 cells after 48 hrs by sulforhodamine B assay; assay type: functional; details: NCI-H23, 48 h; procedure, shortened: as §1
[38] = system: SK-MEL-28; assay: Growth inhibition of human SK-MEL-28 cells after 48 hrs by sulforhodamine B assay; assay type: functional; details: SK-MEL-28, 48 h; procedure, shortened: as §1
[39] = system: NCI-H322M; assay: Growth inhibition of human NCI-H322M cells after 48 hrs by sulforhodamine B assay; assay type: functional; procedure, shortened: as §1
[40] = system: IGROV-1; assay: Growth inhibition of human IGROV1 cells after 48 hrs by sulforhodamine B assay; assay type: functional; details: IGROV-1, 48 h; procedure, shortened: as §1
[41] = system: PC-3; assay: Growth inhibition of human PC3 cells after 48 hrs by sulforhodamine B assay; assay type: functional; details: PC-3, 48 h; procedure, shortened: as §1
[42] = system: SN12C; assay: Growth inhibition of human SN12C cells after 48 hrs by sulforhodamine B assay; assay type: functional; procedure, shortened: as §2
[43] = system: HCT-116; assay: Growth inhibition of human HCT116 cells after 48 hrs by sulforhodamine B assay; assay type: functional; details: HCT-116, 48 h; procedure, shortened: as §1
[44] = system: MOLT-4; assay: Growth inhibition of human MOLT4 cells after 48 hrs by sulforhodamine B assay; assay type: functional; details: MOLT-4, 48 h; procedure, shortened: as §1
[45] = system: BT-549; assay: Growth inhibition of human BT549 cells after 48 hrs by sulforhodamine B assay; assay type: functional; details: BT-549, 48 h; procedure, shortened: as §1
[46] = system: SF-295; assay: Growth inhibition of human SF295 cells after 48 hrs by sulforhodamine B assay; assay type: functional; details: SF-295, 48 h; procedure, shortened: as §1
[47] = system: LOX IMVI; assay: Growth inhibition of human LOXIMVI cells after 48 hrs by sulforhodamine B assay; assay type: functional; procedure, shortened: as §1
[48] = system: KM12; assay: Growth inhibition of human KM12 cells after 48 hrs by sulforhodamine B assay; assay type: functional; details: KM12, 48 h; procedure, shortened: as §1
[49] = Growth inhibition of human […] cells after 48 hrs by sulforhodamine B assay; assay type: functional; procedure, shortened: as §1
[50] = system: HL-60(TB); assay: Growth inhibition of human HL-60(TB) cells after 48 hrs by sulforhodamine B assay; assay type: functional; details: HL-60, 48 h
Procedure, shortened: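 NCI 60-cell-line screen protocol: cells exposed to compound at five 10-fold dilutions from 10^-4 to 10^-8 M for the last 48 h of a 72 h incubation. Sulforhodamine B protein assay estimated viability/growth. GI50 (50% growth inhibition) derived; where not reached or exceeded, reported as greater or less than the highest or lowest concentration tested.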

[51] = system: COLO 205; assay: Growth inhibition of human COLO205 cells after 48 hrs by sulforhodamine B assay; assay type: functional; details: COLO 205, 48 h; procedure, shortened: as §1
[52] = system: SK-MEL-2; assay: Growth inhibition of human SK-MEL-2 cells after 48 hrs by sulforhodamine B assay; assay type: functional; details: SK-MEL-2, 48 h; procedure, shortened: as §1
[53] = system: RXF 393; assay: Growth inhibition of human RXF393 cells after 48 hrs by sulforhodamine B assay; assay type: functional; details: RXF 393, 48 h; procedure, shortened: as §1

With CC(=O)/C(=C/N1CCNC1=S)C(=O)c1ccccc1 the Activity [1] was “inactive”.

For N#C/C(=C\N1CCNC1=S)C(=O)c1ccccc1, the Activity [1] was “inactive”.

In the case of N#C/C(=C\N1CCN(C(=O)c2ccco2)C1=S)C(=O)Nc1ccc(Cl)cc1, the GI50 [2] is reported as 18.4 µM, the GI50 [3] is reported as 16.5 µM and the GI50 [4] is reported as 16.7 µM. For the same molecule, the GI50 [5] was 15.9 µM, the GI50 [6] was 17.4 µM and the GI50 [7] was 20.6 µM. The GI50 [8] was 21.5 µM, the GI50 [9] was 28.1 µM and the GI50 [10] was 13.2 µM. The GI50 [11] was 15.5 µM, the IC50 [12] was 6.5 µM and the GI50 [13] was 27.6 µM. It also gave a GI50 [14] of 21.4 µM, a GI50 [15] of 15.2 µM and a GI50 [16] of 25.2 µM. The GI50 [17] was 16.9 µM, the GI50 [18] was 17.3 µM and the GI50 [19] was 17.8 µM. The GI50 [20] was 21 µM, the GI50 [21] was 21.3 µM and the GI50 [22] was 25.7 µM. It also gave a GI50 [23] of 12 µM, a GI50 [24] of 16.1 µM and a GI50 [25] of 19.9 µM. It also gave a GI50 [26] of 11.2 µM, a GI50 [27] of 14.2 µM and a GI50 [28] of 1.6 µM. It also gave a GI50 [29] of 17.3 µM, a GI50 [30] of 15.3 µM and a GI50 [31] of 25.8 µM. For the same molecule, the GI50 [32] was 19.4 µM, the GI50 [33] was 21.4 µM and the GI50 [34] was 0.01 µM. It also gave a GI50 [35] of 22.5 µM, a GI50 [36] of 41.2 µM and a GI50 [37] of 12.3 µM. The GI50 [38] was 18.7 µM, the GI50 [39] was 28.6 µM and the GI50 [40] was 25.3 µM. For the same molecule, the GI50 [41] was 18.9 µM, the GI50 [42] was 11.8 µM and the GI50 [43] was 15.2 µM. It also gave a GI50 [44] of 17.7 µM, a GI50 [45] of 8.6 µM and a GI50 [46] of 20.2 µM. The GI50 [47] was 16.7 µM, the GI50 [48] was 16.3 µM and the GI50 [49] was 10.5 µM. For the same molecule, the GI50 [50] was 10.5 µM, the GI50 [51] was 25.6 µM and the GI50 [52] was 16.7 µM. It also gave a GI50 [53] of 13.1 µM.
